Consider one compound from ChEMBL document CHEMBL1166014, “Targeting efflux pumps-In vitro investigations with acridone derivatives and identification of a lead molecule for MDR modulation” (Bioorg Med Chem, 2010).

Each structure is given as a SMILES string. Values after ≈ are worked out from the molar mass of the structure shown. Active and inactive are the calls of the source. No cut-off for these calls is given here.

Test [1] concerns Candida albicans. Description: Antifungal activity at Candida albicans CAI4 assessed as inhibition of fungal growth at 0.9 mg/ml after 48 hrs by spot assay. The format is functional, organism-based. The gist of the method:
(§1)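 Spot assay on YEPD-agar plates containing compound (with Congo red or calcofluor white where applicable); solvent (MeOH/DMSO 1:1) and YEPD-only control plates; CAI4 primary culture 16 h, secondary 5 h at 30 °C from 4% inoculum, diluted in 0.9% saline; 10⁵ to 10⁰ cells spotted; 30 °C 48 h, growth scored.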

The test system of test [2] is Candida albicans. Description: Effect of membrane integrity of Candida albicans CAI4 at 800 ug/ml after 48 hrs by spot assay in presence of 300 ug/ml congo red. It counts as functional, organism-based. The procedure, abridged:
as §1

Test [3] deals with Candida albicans. Description: Effect of membrane integrity of Candida albicans CAI4 at 800 ug/ml after 48 hrs by spot assay in presence of 300 ug/ml calcofluor white. The format is functional, organism-based. The gist of the method:
as §1

For test [4], the target named is Multidrug resistance protein CDR1 (Candida albicans) (UniProt P43071). Nature of the test: Inhibition of CDR1-mediated efflux of rhodamine 6G in Candida albicans CAI4 at 800 ug/ml up to 60 mins by spectrofluorimetry in presence of 2 mM 2-deoxyglucose treated for 2 hrs before compound addition. The gist of the method:
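C. albicans CAI4 secondary culture (YEPD, 30 °C, ~5 h) washed in PBS, 2% cell suspension de-energised with 2 mM 2-deoxyglucose on rocker 2 h; R6G loaded, cells pelleted, washed, resuspended in PBS with or without 2% glucose; compound at 800 µg/ml with MeOH/DMSO 1:1 solvent control; supernatant R6G fluorescence read (ex 529, em 553 nm) over time.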

A short description of test [5]: Binding affinity to P-gp assessed as increase in basal protein activity at 5 uM after 30 mins by spectrophotometry. The gist of the method:
(§2)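 P-gp vesicles from DC-3F/ADX MDR cells; basal MgATP hydrolysis measured by PK/LDH-coupled NADH oxidation (PEP, NADH), with non-specific ATPase inhibitor; vesicles 5 min at 37 °C, compound added (final 0.05, 0.5, 5 µM) 5 min, MgATP then 20 min at 37 °C; A340 read twice 20 min apart; triplicate; verapamil, vinblastine, progesterone references.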

A short description of test [6]: Binding affinity to P-gp assessed as increase in basal protein activity at 0.05 uM after 30 mins by spectrophotometry. The gist of the method: as §2
The subject of another test is ATP. Nature of the test: Binding affinity to ATP at 50 uM in HEPES buffer of pH 7.2 by spectrophotometry. The gist of the method:
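UV-vis titration: compound held constant at 50 µM in HEPES pH 7.2, titrated with NaATP (from 10^-2 M stock) over 0–3 equiv; absorbance change followed; binding constant from Benesi–Hildebrand plot.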

Test [7] in a line: Binding affinity to Mg2+ at 100 uM in HEPES buffer of pH 7.2 by spectrophotometry. The procedure, abridged:
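Compound at 10^-4 M in 10^-2 M HEPES pH 7.2 titrated with Mg²⁺ (0–0.5 × 10^-4 M); absorbance changes at 270–310, 390–415 and 320–340 nm monitored; binding constant by Benesi–Hildebrand equation.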

Test [8] concerns Candida albicans. Description: Antifungal activity at Candida albicans CAI4 after 48 hrs by ELISA. The format is functional. The conditions noted are these: CAI4, 48 h. The procedure, abridged: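 Broth microdilution; CAI4 streaked on YEPD, 30 °C 24 h; compounds serially diluted twofold in YEPD, solvent diluted alongside; growth control column; 30 °C 48 h; OD600 on plate reader; MIC80 = concentration giving 80% growth inhibition vs no-compound growth.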

For test [9], the system named is Candida albicans. Nature of the test: Antifungal activity at Candida albicans CAI4 assessed as reduction in colony formation at 1 mg/ml after 48 hrs by spot assay. The format is functional, organism-based. The procedure, abridged: as §1

In general, MIC80 refers to the lowest concentration that inhibits either 80% of growth or 80% of the strains tested, depending on the study. Higher therefore signals weaker potency.

Sequence of Multidrug resistance protein CDR1 (Candida albicans) (P43071 whole entry, looked up): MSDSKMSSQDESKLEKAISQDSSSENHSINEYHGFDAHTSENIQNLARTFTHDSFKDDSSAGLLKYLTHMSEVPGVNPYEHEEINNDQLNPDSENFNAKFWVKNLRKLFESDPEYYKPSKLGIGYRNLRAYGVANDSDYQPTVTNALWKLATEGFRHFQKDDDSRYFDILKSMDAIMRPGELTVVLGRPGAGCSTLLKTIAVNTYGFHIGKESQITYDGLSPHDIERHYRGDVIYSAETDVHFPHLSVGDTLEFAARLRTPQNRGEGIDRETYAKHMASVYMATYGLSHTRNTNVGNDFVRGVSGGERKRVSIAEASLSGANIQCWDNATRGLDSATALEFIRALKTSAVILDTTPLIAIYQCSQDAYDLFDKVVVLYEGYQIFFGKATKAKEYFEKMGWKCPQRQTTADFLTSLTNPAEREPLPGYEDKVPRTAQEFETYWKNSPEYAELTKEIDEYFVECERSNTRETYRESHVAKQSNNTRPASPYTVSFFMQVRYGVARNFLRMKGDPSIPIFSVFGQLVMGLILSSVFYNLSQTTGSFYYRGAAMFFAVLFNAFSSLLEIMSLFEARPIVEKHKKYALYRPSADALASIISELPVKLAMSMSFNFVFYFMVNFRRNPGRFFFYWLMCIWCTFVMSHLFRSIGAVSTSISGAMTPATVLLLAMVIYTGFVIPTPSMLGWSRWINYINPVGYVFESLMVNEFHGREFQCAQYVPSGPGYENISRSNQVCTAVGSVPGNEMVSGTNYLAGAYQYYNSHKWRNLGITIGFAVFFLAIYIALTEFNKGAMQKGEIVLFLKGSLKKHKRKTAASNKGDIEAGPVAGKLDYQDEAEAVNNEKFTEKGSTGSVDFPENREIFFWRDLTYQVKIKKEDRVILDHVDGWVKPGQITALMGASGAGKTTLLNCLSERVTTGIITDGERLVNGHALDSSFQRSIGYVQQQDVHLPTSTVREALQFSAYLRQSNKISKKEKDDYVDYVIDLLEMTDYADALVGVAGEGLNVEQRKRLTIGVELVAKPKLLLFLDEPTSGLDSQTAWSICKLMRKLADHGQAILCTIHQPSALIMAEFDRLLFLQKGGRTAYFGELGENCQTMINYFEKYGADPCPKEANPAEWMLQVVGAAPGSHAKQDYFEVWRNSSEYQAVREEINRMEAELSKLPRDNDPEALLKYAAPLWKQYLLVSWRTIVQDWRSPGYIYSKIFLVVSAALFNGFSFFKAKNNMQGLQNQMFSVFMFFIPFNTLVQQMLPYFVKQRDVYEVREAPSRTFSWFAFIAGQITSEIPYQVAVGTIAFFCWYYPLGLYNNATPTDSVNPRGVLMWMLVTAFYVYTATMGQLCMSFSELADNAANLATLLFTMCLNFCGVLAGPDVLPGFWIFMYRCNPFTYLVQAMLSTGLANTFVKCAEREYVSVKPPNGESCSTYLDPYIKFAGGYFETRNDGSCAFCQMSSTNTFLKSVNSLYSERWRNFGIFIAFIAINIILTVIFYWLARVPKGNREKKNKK

On to `O=C(O)c1cccc2c(=O)c3ccccc3n(CC(O)CN3CCCC3)c12` (stereo not given), for which the inhibition result with Candida albicans [1], in the test with Candida albicans [2] and in the test on Candida albicans [3] was “inactive” throughout. Moreover, the inhibition entry (in [4]; in the test on Candida albicans [9]) was “Active” throughout. Also, the Activity in test [5] was 100%; in test [6] it was 60%. The Ka entry in the test on ATP was “inactive”. Besides, the Ka in test [7] stood at 1.5 ×10⁵ /M. The same compound showed an MIC80 in the test with Candida albicans [8] of 781 µg/mL (≈ 2130 µM).
